Holding throughout (format): functional
The nature of assay [1]: Growth inhibition of human HOP92 cells after 48 hrs by SRB assay. The note with it: HOP-92, 48 h. A digest of the protocol: (§1)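 NCI five-dose assay against the ~60-cell-line panel (nine cancer types). Tenfold dilutions from 10−4 to 10−8 M were used with continuous 48-h exposure and SRB absorbance readout. Percent growth was computed from time-zero, control and treated absorbances. GI50 is the concentration giving 50% lower net protein increase than controls. Values not reached are reported as beyond the tested range.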
(In general: In SRB staining, fixed cells bind dye roughly in proportion to their protein.)

Assay [2] in a line: Growth inhibition of human SNB cells after 48 hrs by SRB assay. In a few lines:
as §1

The nature of assay [3]: Growth inhibition of human RXF393 cells after 48 hrs by SRB assay. To be noted: RXF 393, 48 h; for TGI: read-out: pTGI (converted). A digest of the protocol: as §1
Assay [4] relates to A549. As to the kind of experiment: Growth inhibition of human A549/ATCC cells after 48 hrs by SRB assay. To be noted: A549, 48 h. In a few lines: as §1
In assay [5] the test system is TK-10. Kind of assay: Growth inhibition of human TK10 cells after 48 hrs by SRB assay. The note with it: TK-10, 48 h. In a few lines: (§2)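 NCI ~60-cell-line five-dose screen. Cells were preincubated 24-48 h, then given compound at 10-fold dilutions from 10^-4 to 10^-8 M with 48 h continuous exposure. SRB protein stain was read by absorbance at time zero, in untreated control and with drug. GI50 was derived from [(Ti-Tz)/(C-Tz)]x100=50, TGI from Ti=Tz, and LC50 from [(Ti-Tz)/Tz]x100=-50.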

Assay [6] deals with UACC-62. Kind of assay: Growth inhibition of human UACC62 cells after 48 hrs by SRB assay. To be noted: UACC-62, 48 h. A digest of the protocol:
as §2

For assay [7], the system named is HCT-116. Kind of assay: Growth inhibition of human HCT116 cells after 48 hrs by SRB assay. The note with it: HCT-116, 48 h. A digest of the protocol:
as §1

The nature of assay [8]: Growth inhibition of human […] cells after 48 hrs by SRB assay. In a few lines:
as §1

Assay [9] can be described thus: Growth inhibition of human OVCAR5 cells after 48 hrs by SRB assay. The note with it: OVCAR-5, 48 h. In a few lines:
as §1

Assay [10] deals with SF-268. As to the kind of experiment: Anticancer activity against human SF268 cells assessed as cell growth at 100 uM after 48 hrs by SRB assay. To be noted: SF-268, 48 h, read-out: Activity. A digest of the protocol: (§3)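 NCI one-dose primary screen on a three-line panel (breast MCF7, lung NCI-H460, CNS SF-268). Cells were inoculated and preincubated 24–48 h, then exposed to a single concentration of 10−4 M for 48 h. The endpoint was sulforhodamine B protein staining, and results are expressed as percent growth relative to untreated control cells. Negative values denote cytotoxicity.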

Assay [11] concerns U-251. As to the kind of experiment: Growth inhibition of human U251 cells after 48 hrs by SRB assay. The note with it: U-251, 48 h. A digest of the protocol: as §2
For assay [12], the system named is SF-295. As to the kind of experiment: Growth inhibition of human SF295 cells after 48 hrs by SRB assay. To be noted: SF-295, 48 h. A digest of the protocol:
as §1

Assay [13] deals with OVCAR-8. As to the kind of experiment: Growth inhibition of human OVCAR8 cells after 48 hrs by SRB assay. The note with it: OVCAR-8, 48 h. A digest of the protocol: as §1
For assay [14], the system named is MCF7. As to the kind of experiment: Anticancer activity against human MCF7 cells assessed as cell growth at 100 uM after 48 hrs by SRB assay. The note with it: MCF7, 48 h, read-out: Activity. A digest of the protocol:
as §3

Assay [15] concerns NCI-H522. Kind of assay: Growth inhibition of human NCI-H522 cells after 48 hrs by SRB assay. The note with it: NCI-H522, 48 h. In a few lines: as §1
The test system of assay [16] is NCI-H460. Kind of assay: Anticancer activity against human NCI-H460 cells assessed as cell growth at 100 uM after 48 hrs by SRB assay. The note with it: NCI-H460, 48 h, read-out: Activity. In a few lines:
as §3

Assay [17] concerns 786-0. Kind of assay: Growth inhibition of human 786-0 cells after 48 hrs by SRB assay. The note with it: 786-0, 48 h. A digest of the protocol:
as §1

The subject of assay [18] is NCI/ADR-RES. Kind of assay: Growth inhibition of human NCI/ADR-RES cells after 48 hrs by SRB assay. In a few lines:
as §1

The test system of assay [19] is ACHN. As to the kind of experiment: Growth inhibition of human ACHN cells after 48 hrs by SRB assay. In a few lines:
as §1

Assay [20] is described as follows: Growth inhibition of human HCC2998 cells after 48 hrs by SRB assay. The note with it: HCC 2998, 48 h. In a few lines:
as §1

Each structure is given as a SMILES string.

One may read the GI50 as the concentration at which growth is held to half of that of the control. A high value points to lower sensitivity of the cells.

As for `COc1ccc2cc(C(=O)OC(C)C)sc(=O)c2c1OC`, the values for the GI50 in assay [1], in assay [2] and in assay [3] were 28.8 µM, 23.4 µM and 20 µM, respectively. Also, the TGI is 85.1 µM in assay [1] (read-out: pTGI (converted)), 53.7 µM in [2] (read-out: pTGI (converted)) and 45.7 µM in assay [3].

As to `COc1ccc2cc(C(=O)Nc3ccc(F)cc3)sc(=O)c2c1OC`, the GI50 in assay [4] is 18.6 µM; in [5], 15.1 µM; in assay [6] it was 19.5 µM; in assay [7], 14.1 µM; in [8], 6.76 µM; in [9] it was 18.6 µM. Moreover, the concentration for 50% growth inhibition (GI50) in [3] was 10.7 µM; in [11], 5.5 µM; in assay [12] it was 18.2 µM; in [13], 12.3 µM; in assay [15], 18.2 µM; in [17], 11.5 µM. Further, the figures for the concentration for 50% growth inhibition (GI50) in assay [18], in assay [19] and in assay [20] were 12.6 µM, 7.08 µM and 14.1 µM, respectively. The TGI is > 100 µM in [4] (read-out: pTGI); 33.1 µM in assay [5] (read-out: pTGI (converted)); 52.5 µM in assay [6] (read-out: pTGI (converted)); 40.7 µM in assay [7] (read-out: pTGI (converted)); 22.9 µM in [8] (read-out: pTGI (converted)); 61.7 µM in assay [9] (read-out: pTGI (converted)). In addition, the TGI in assay [3] was 33.9 µM; in [11] (read-out: pTGI (converted)), 20.4 µM; in assay [12] (read-out: pTGI (converted)) it was 51.3 µM; in assay [13] (read-out: pTGI (converted)), 67.6 µM; in assay [15] (read-out: pTGI (converted)) it was 70.8 µM; in assay [17] (read-out: pTGI (converted)) it was 41.7 µM. The values for the TGI in assay [18] (read-out: pTGI (converted)), in assay [19] (read-out: pTGI (converted)) and in assay [20] (read-out: pTGI (converted)) were > 100 µM, 26.9 µM and 49 µM, respectively. The growth at 100 µM was found to be 60% in assay [10], 55% in assay [14] and 11% in [16].

The values above are taken from ChEMBL document CHEMBL3124905, “Isothiocoumarin-3-carboxylic acid derivatives: synthesis, anticancer and antitrypanosomal activity evaluation” (Eur J Med Chem, 2014).
